Data reported in paper PMC3159713 (Bioorganic & medicinal chemistry letters, 2011).

What was measured:
[1] = target: Norwalk virus 3C protease (Norovirus, UniProt Q83883); experiment: Recombinant NV protease fluorogenic; format: biochemical; conditions: for IC50 column: designated inactive (percent inhibition < 25): incubated with the enzyme for 30 minutes at an [I]/[S] ratio of 25
HG23 cells = experiment: Cell cytotoxicity assay kit in HG23 cells; format: cell-based; conditions: 48 hr of treatment
murine norovirus (MNV) = experiment: Murine norovirus replication in RAW267.4 cells; format: cell-based, murine norovirus-1 (MNV-1); conditions: MNV-1 at MOI of 2, TCID50 assay
[2] = test system: Norwalk norovirus (NV replicon-harboring HG23 cells); experiment: Cell-based NV replicon system; parameters: species or system Norwalk virus; conditions: NV genome levels at 24 hr post-treatment
Outline: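 Norwalk virus replicon-harbouring HG23 cells, 1 day old and 80-90% confluent, were treated with the test compound from 0 (mock-DMSO) to 320 μM. NV genome was measured by qRT-PCR. ED50 was determined from NV genome levels at 24 hr post-treatment.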

Chain of Norwalk virus 3C protease (Q83883 1101-1281): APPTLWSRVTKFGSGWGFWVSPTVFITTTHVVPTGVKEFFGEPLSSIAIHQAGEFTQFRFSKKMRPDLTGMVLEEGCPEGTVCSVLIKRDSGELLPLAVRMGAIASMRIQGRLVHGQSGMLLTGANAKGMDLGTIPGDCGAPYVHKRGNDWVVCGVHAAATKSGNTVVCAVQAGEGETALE

| Structure (SMILES) | Inhibition of Norwalk virus 3C protease (in words) [1] | IC50 column: designated inactive (percent inhibition < 25) [1] | TD50 (median toxic dose) (HG23 cells) [µM] | ED50, replication of murine norovirus (MNV) (murine norovirus (MNV)) [µM] | ED50 (effective dose that inhibits 50% of norovirus replication) [2] [µM] |
| --- | --- | --- | --- | --- | --- |
| CCCC[C@H](NC(=O)CNC(=O)OCc1ccccc1)C(=O)N[C@H](C=O)CC1CCNC1=O (some centres unmarked) [Compound 7] | sub-micromolar inhibitor |  |  |  |  |
| CC(C)C[C@H](NC(=O)CNC(=O)OCc1ccccc1)C(=O)N[C@H](CO)CC1CCNC1=O (some centres unmarked) [Compound 6] |  | Inactive ^a |  |  |  |
| CC(C)C[C@H](NC(=O)CNC(=O)OCc1ccccc1)C(=O)N[C@H](C=O)CC1CCNC1=O (some centres unmarked) [Compound 5] |  |  | > 320 | 20.3 | 7.8 |
| CC(C)C[C@H](NC(=O)OCc1ccccc1)C(=O)N[C@H](CO)CC1CCNC1=O (some centres unmarked) [Compound 3] |  | Inactive ^a |  |  |  |
| O=C[C@H](CC1CCNC1=O)NC(=O)[C@H](Cc1ccccc1)NC(=O)N1CCOCC1 (some centres unmarked) [Compound 2] |  | Inactive ^a |  |  |  |
| CCCC[C@H](NC(=O)CNC(=O)OCc1ccccc1)C(=O)N[C@H](CO)CC1CCNC1=O (some centres unmarked) [Compound 8] |  | Inactive ^a |  |  |  |
| CC(C)C[C@H](NC(=O)OCc1ccccc1)C(=O)N[C@@H](CC1CCNC1=O)C(=O)C(=O)NC(C)C (some centres unmarked) [Compound 10] | devoid of inhibitory activity | Inactive ^a |  |  |  |
| CC(C)C[C@H](NC(=O)OCc1ccccc1)C(=O)N[C@H](C=O)CC1CCNC1=O (some centres unmarked) [Compound 4] | dose-dependent inhibition |  | > 320 | 5.5 | 2.1 |
